Experimental data taken from publication PMC10329955 (Advances in Therapy, 2023).
“Also recorded” adds a separate entry of the source.

Legend:
[1] = Tirzepatide plasma pharmacokinetics after multiple SC doses; format: in vivo, human; settings: Chinese patients with T2D, QW SC 2.5–15.0 mg
How it was run: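 Plasma test compound concentrations were measured after once-weekly SC doses escalated from 2.5 mg by 2.5 mg every 4 weeks, to 10.0 mg or 15.0 mg. Cmax, AUC, Tmax and T½ were derived. T½ was calculated over periods both shorter and longer than the resulting T½. Patients with ≥1 dose and evaluable data were analysed.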

[2] = test system: Chinese patients with type 2 diabetes; assay: Immunogenicity: anti-drug antibodies; format: in vivo, human
How it was run: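 Randomised 5:1, double-blind, placebo-controlled. Test compound or placebo given once weekly SC, starting at 2.5 mg and rising 2.5 mg every 4 weeks to 10.0 or 15.0 mg. Frequency and percentage of patients with pre-existing and treatment-emergent ADAs were recorded. Treatment-induced meant a titer twofold/1-dilution above the minimum required dilution with no baseline ADA. Treatment-boosted meant a fourfold/2-dilution titer rise over a positive baseline.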

[3] = test system: Chinese patients with type 2 diabetes; assay: Safety and tolerability; format: in vivo, human; settings: during the study
How it was run: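 Adults aged 20–70 with T2D and BMI ≥ 23.0 kg/m2 received once-weekly SC test compound or placebo, followed by 4 weeks of follow-up. AEs were recorded on an electronic CRF with investigator-assessed relatedness. TEAEs were events arising or worsening after treatment start. Also collected: laboratory values, vital signs, ECG, injection-site reactions and hypoglycaemia (glucose ≤ 70.0 mg/dL, graded per International Hypoglycaemia Study Group). All enrolled patients were included.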

[4] = test system: Chinese patients with type 2 diabetes; assay: Pharmacodynamics: change from baseline in HbA1c, FPG, 7-point SMBG, meal intake; format: in vivo, human; settings: both tirzepatide groups; not apparent in placebo
[5] = global and Japanese patient populations, single and multiple doses; cited from earlier work
[6] = all 20 patients treated with tirzepatide, treatment-induced

## CC[C@H](C)[C@H](NC(=O)[C@H](CC(C)C)NC(=O)[C@H](Cc1c[nH]c2ccccc12)NC(=O)[C@H](CCC(N)=O)NC(=O)[C@@H](NC(=O)[C@H](Cc1ccccc1)NC(=O)[C@H](C)NC(=O)[C@H](CCCCNC(=O)COCCOCCNC(=O)COCCOCCNC(=O)CC[C@H](NC(=O)CCCCCCCCCCCCCCCCCCC(=O)O)C(=O)O)NC(=O)[C@H](CCC(N)=O)NC(=O)[C@H](C)NC(=O)[C@@H](NC(=O)[C@H](CCCCN)NC(=O)[C@H](CC(=O)O)NC(=O)[C@H](CC(C)C)NC(=O)C(C)(C)NC(=O)[C@@H](NC(=O)[C@H](CO)NC(=O)[C@H](Cc1ccc(O)cc1)NC(=O)[C@H](CC(=O)O)NC(=O)[C@H](CO)NC(=O)[C@@H](NC(=O)[C@H](Cc1ccccc1)NC(=O)[C@@H](NC(=O)CNC(=O)[C@H](CCC(=O)O)NC(=O)C(C)(C)NC(=O)[C@@H](N)Cc1ccc(O)cc1)[C@@H](C)O)[C@@H](C)O)[C@@H](C)CC)[C@@H](C)CC)C(C)C)C(=O)N[C@@H](C)C(=O)NCC(=O)NCC(=O)N1CCC[C@H]1C(=O)N[C@@H](CO)C(=O)N[C@@H](CO)C(=O)NCC(=O)N[C@@H](C)C(=O)N1CCC[C@H]1C(=O)N1CCC[C@H]1C(=O)N1CCC[C@H]1C(=O)N[C@@H](CO)C(N)=O [Tirzepatide, tirzepatide]
[1]
  T½, range of values across weeks and cohorts: 124 to 145 h
[2]; 2.5–10.0 mg group
  ADA-positive patients post-baseline, number: five
[2]; 2.5–15.0 mg group
  ADA-positive patients post-baseline, number: three
[2]; [6]
  ADA-positive patients post-baseline, number: Eight
  ADA-positive patients post-baseline, percentage: 40%
[2]; baseline
  ADAs at baseline: No ADAs were detected
[2]; in vivo
  impact of ADA-positive status on safety, PK and PD: no apparent impact
[3]; both tirzepatide groups
  deaths or SAEs in patients receiving tirzepatide: no serious adverse events reported; also recorded: No deaths or SAEs occurred
[3]
  changes in vital signs measurements: No clinically meaningful changes
[4]
  meal intake between baseline and end of study: trend towards a decrease
[5]
  median Tmax range: 24 to 48 h
